Data taken from ChEMBL document CHEMBL1127318, “Hypoxia-selective antitumor agents. 8. Bis(nitroimidazolyl)alkanecarboxamides: a new class of hypoxia-selective cytotoxins and hypoxic cell radiosensitisers” (J Med Chem, 1994).

Tests used:
CHO-AA8 [1] = assay: Compound concentration at which sensitizer enhancement ratio =1.6 under hypoxia.; format: functional, Cricetulus griseus
In short: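 Stirred AA8 suspensions gassed 60 min with 5% CO2 in N2. Drug added 30 min before ⁶⁰Co irradiation at 37 °C (ca. 2 Gy/min, typically 6 Gy steps). Clonogenic survival taken against unirradiated cells from the same culture. Linear-quadratic fit gives D10; SER = D10 without/with drug, determined over a range of concentrations to estimate C1.6. Only concentrations with minimal drug toxicity during irradiation were used.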

FME = assay: Aerobic cytotoxicity against human melanoma FME cells in a growth inhibition microassay; format: functional
In short: (§1)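 Cells kept as log-phase monolayers in antibiotic-free Alpha MEM with 10% heat-inactivated FCS. Per well: 200 AA8, 300 UV4, 50 EMT6 or 1000 FME cells. Drug added 24 h after seeding and removed after 18 h. Cell mass (protein, methylene blue absorbance) read 72–78 h after washout. IC50 = concentration giving 50% of the mean of eight controls on the same plate.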

[2] = Partition coefficient (logP); format: physicochemical; conditions: octanol/water
In short: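 log P octanol computed with CLOGP rather than measured.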

CHO-AA8 [3] = assay: (§2) Compound concentration required to reduce cell survival to 10% of control values under hypoxic condition; format: cell-based, Cricetulus griseus; conditions: chinese hamster
In short: (§3)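 Chinese hamster AA8 cells at plateau phase, 10⁶/mL, in magnetically stirred 10-mL suspensions. Gassed continuously with 5% CO₂ in N₂ (hypoxic) or in air (aerobic); cells and drug preequilibrated under the gas for 60 min. Clonogenic plating efficiency read every 0.5–1 h for up to 8 h at several drug concentrations. Concentration × time for 10% survival (CT10) estimated at each concentration.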

EMT6 = assay: Aerobic cytotoxicity against murine mammary carcinoma EMT6 cells in a growth inhibition microassay; format: functional, Mus musculus; in short: as §1
[4] = The ratio of aerobic CT10 to hypoxic CT10.; format: functional
In short: (§4)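 Clonogenic assay on stirred plateau-phase AA8 suspensions (10⁶/mL), gassed with 5% CO₂ in air or in N₂ after 60 min preequilibration. Survival sampled every 0.5–1 h up to 8 h at several drug concentrations. CT10 taken at each concentration. Interpolated aerobic CT10 divided by hypoxic CT10 at the same time; ranges cover 1–8 h exposure.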

[5] = (§5) In vitro therapeutic index (aerobic IC50 / hypoxic C1.6); format: cell-based, Cricetulus griseus; conditions: chinese hamster, CHO-AA8 cells; read-out: TI
In short: (§6)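 Hypoxic C1.6: stirred AA8 gassed with 5% CO₂/N₂ 60 min, drug 30 min, ⁶⁰Co irradiation at 37 °C (~2 Gy/min). D10 from linear-quadratic fit; concentration giving SER 1.6 interpolated. Index = IC50/C1.6.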

[6] = Ratio of mean intracellular to extracellular compound concentration determined under hypoxic condition.; format: functional, cell-based
In short: (§7)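 AA8 suspension (10⁷ cells) made hypoxic with 5% CO₂ in N₂, exposed 30 min at 37 °C to drug at the C1.6. Supernatant and lysed pellet extracted in MeCN. Assayed by C18 HPLC (formate pH 4.5/MeCN gradient, 320 nm), corrected for spiked recoveries. Intracellular level from 11.6 µL cell water/10⁷ cells, with [¹⁴C]sucrose and ³H₂O spaces. Result expressed as Ci/Ce.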

CHO-AA8 [7] = assay: Average intracellular compound concentration when the hypoxic SER=1.6.; format: functional, Cricetulus griseus
In short: (§8)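 Hypoxic stirred AA8 suspensions (10⁷ cells) incubated 30 min at the C1.6 concentration. Cells and supernatant separated by centrifugation and extracted into MeCN. Drug measured by C18 HPLC with formate pH 4.5/MeCN gradient, absorbance 320 nm. Values corrected for recovery using spiked medium or lysed pellets. Mean intracellular concentration calculated assuming 11.6 µL cell water and 1.1 µL pellet extracellular water per 10⁷ cells.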

UV4 = assay: Aerobic cytotoxicity against UV4 cells in a growth inhibition microassay; format: functional, Cricetulus griseus; in short: as §1
CHO-AA8 [8] = assay: Concentration required to reduce AA8 cell numbers to 50% of controls in a growth inhibition microassay; format: functional, cell-based; conditions: Cricetulus griseus; in short: as §1
CHO-AA8 [9] = assay: Compound concentration required to reduce cell survival to 10% of control values under hypoxic condition.; format: cell-based, Cricetulus griseus; conditions: chinese hamster; in short: as §3
CHO-AA8 [10] = assay: Average intracellular compound concentration where the sensitizer enhancement ratio (SER)=1.6 under hypoxia; format: functional, Cricetulus griseus; in short: as §8
[11] = as §5; format: functional; in short: as §6
CHO-AA8 [12] = assay: Average intracellular compound concentration where the hypoxia sensitizer enhancement ratio (SER)=1.6; format: functional, Cricetulus griseus; in short: as §8
[13] = Ratio of mean intracellular to extracellular compound concentration determined under hypoxic conditions 30 mins after exposure to compound at C1.6 concentration; format: functional, cell-based; in short: as §7
CHO-AA8 [14] = assay: as §2; format: functional, Cricetulus griseus
In short: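 Plateau-phase AA8 cells (10⁶/mL) in magnetically stirred 10-mL cultures, gassed continuously with N2 plus 5% CO2. Cells and drug pre-equilibrated 60 min. Clonogenic plating every 0.5–1 h for up to 8 h at several concentrations. CT10 (concentration × time for 10% survival) estimated at each concentration.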

CHO-AA8 [15] = assay: Average intracellular compound concentration when the hypoxic SER=1.6; format: functional, Cricetulus griseus; in short: as §8
[16] = The ratio of aerobic CT10 to hypoxic CT10; format: functional; in short: as §4
CHO-AA8 [17] = assay: as §5; format: functional, Cricetulus griseus
In short: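 C1.6 is the concentration giving SER 1.6 in hypoxic stirred AA8 suspensions exposed to drug for 30 min before ⁶⁰Co irradiation at 37 °C.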

Row | SMILES | C1.6 (CHO-AA8 [1]) | Hypersensitivity factor (FME) | logP [2] | CT10 (CHO-AA8 [3]) | Hypersensitivity factor (EMT6) | Ratio [4] | selectivity ratio [5] | Uptake ratio [6] | C1.6 (CHO-AA8 [7]) | Hypersensitivity factor (UV4) | IC50 (CHO-AA8 [8]) | CT10 (CHO-AA8 [9]) | C1.6 (CHO-AA8 [10]) | TI [11] | C1.6 (CHO-AA8 [12]) | Uptake ratio [13] | CT10 (CHO-AA8 [14]) | C1.6 (CHO-AA8 [15]) | Ratio [16] | TI (CHO-AA8 [17])
1 | Cc1ncc([N+](=O)[O-])n1CCNC(=O)CCCCn1ccnc1[N+](=O)[O-] | 0.93 mM | 3.5 | -0.79 | 6 mM-hr | 1.7 | > 7 | 4 | 0.52 | 0.48 mM | 1.2 | 3.8 mM |  |  |  |  |  |  |  |  | 
2 | Cc1ncc([N+](=O)[O-])n1CCNC(=O)Cn1c([N+](=O)[O-])cnc1C | 2.7 mM | 2.3 | -0.76 |  | 4.4 | 2 | 2.8 | 1.5 | 4.1 mM | 1 | 7.7 mM | 50 mM-hr |  |  |  |  |  |  |  | 
3 | O=C(CCCn1ccnc1[N+](=O)[O-])NCCn1cnc([N+](=O)[O-])c1 | >1.1 mM |  | -1.55 | > 15 mM-hr |  |  | < 1.6 |  | >0.36 mM |  |  |  |  |  |  |  |  |  |  | 
4 | Cc1ncc([N+](=O)[O-])n1CCNC(=O)Cn1ccnc1[N+](=O)[O-] | 1.08 mM | 2.1 | -1.03 | 11 mM-hr | 2.2 | 2.4 | 4.3 | 0.5 | 0.54 mM | 1 | 4.7 mM |  |  |  |  |  |  |  |  | 
5 | COCC(O)Cn1ccnc1[N+](=O)[O-] (centres undefined) [MISONIDAZOLE] |  | 1.9 |  |  | 3.6 | 25 |  |  |  | 1.4 |  | 8.3 mM-hr | 0.43 mM | 28 | 0.4 mM | 0.9 |  |  |  | 
6 | O=C(CCCn1ccnc1[N+](=O)[O-])NCCn1cncc1[N+](=O)[O-] | 0.9 mM | >2.1 | -1.55 | 0.8 mM-hr | >1.7 | > 30 | > 4.7 | 0.3 | 0.27 mM |  | > 4.2 mM |  |  |  |  |  |  |  |  | 
7 | Cc1ncc([N+](=O)[O-])n1CCNC(=O)CCCCCn1ccnc1[N+](=O)[O-] | 0.65 mM |  | -0.22 |  |  | > 17 | 1.2 | 0.55 | 0.36 mM |  |  |  |  |  |  |  | 1.5 mM-hr |  |  | 
8 | O=C(CCCn1ccnc1[N+](=O)[O-])NCCn1ccnc1 |  | 3 | 1.32 |  | 4.2 | 8 |  |  |  | 1.3 | 24 mM | 26 mM-hr | 4 mM | 6 | 1.32 mM | 0.33 |  |  |  | 
9 | O=C(CCCn1ccnc1[N+](=O)[O-])NCCn1ccnc1[N+](=O)[O-] | 1.54 mM |  | -1.55 | 3.4 mM-hr |  | > 6 | 1.7 | 0.5 |  |  |  |  |  |  |  |  |  | 0.77 mM |  | 
10 | Cc1ncc([N+](=O)[O-])n1CCNC(=O)CCCn1ccnc1[N+](=O)[O-] | 0.63 mM | 4.6 | -1.28 | 0.37 mM-hr | 1.3 | 8 | 11 | 0.33 | 0.21 mM | 1.4 | 7.2 mM |  |  |  |  |  |  |  |  | 
11 | O=C(CCn1ccnc1[N+](=O)[O-])NCCCn1ccnc1[N+](=O)[O-] |  | 3.9 | -1.55 | 2.5 mM-hr | 3.5 | 6.5 |  |  |  | 1.2 | 6.1 mM |  |  |  |  |  |  |  |  | 
12 | Cc1ncc([N+](=O)[O-])n1CCNC(=O)CCn1ccnc1[N+](=O)[O-] | 0.7 mM | 2.9 | -0.99 | 12 mM-hr | 2.5 | > 7 | 7.9 | 0.6 | 0.42 mM | 0.9 | 5.5 mM |  |  |  |  |  |  |  |  | 
13 | Cc1ncc([N+](=O)[O-])n1CCO [METRONIDAZOLE] |  | 1 |  | 100 mM-hr | 1 |  | 1.7 |  |  | 1 | 23 mM |  | 13.3 mM |  | 17.3 mM | 1.3 |  |  | 5 | 
14 | O=[N+]([O-])c1nccn1CC(O)CNCCBr (centres undefined) | 0.13 mM | 1 |  | 0.18 mM-hr | 1.6 | 20 |  |  |  | 5.9 | 0.15 mM |  |  |  |  |  |  |  |  | 1.1
